ChEMBL document CHEMBL4138126, “Synthesis, antiproliferative, anti-tubulin activity, and docking study of new 1,2,4-triazoles as potential combretastatin analogues” (Eur J Med Chem, 2017)

Assays:
T47D = experiment: Growth inhibition of human T47D cells assessed as cell growth at 10 uM after 48 hrs by sulforhodamine B assay; format: functional; settings: read-out: Activity
In short: (§1)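 NCI 60-cell-line panel from nine tumour types (leukaemia, lung, colon, CNS, melanoma, ovarian, renal, prostate, breast). Each compound was added at one single concentration, and cultures were incubated for 48 h. Results are reported as percent growth inhibition.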

HOP-92 = experiment: Growth inhibition of human HOP92 cells assessed as cell growth at 10 uM after 48 hrs by sulforhodamine B assay; format: functional; settings: HOP-92, 48 h, read-out: Activity
In short: (§2)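 NCI 60-cell-line panel screen (nine cancer types). Compounds added at single concentration 10^-5 M, cultures incubated 48 h; growth inhibition percentages reported.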

K562 = experiment: Growth inhibition of human K562 cells assessed as cell growth at 10 uM after 48 hrs by sulforhodamine B assay; format: functional; settings: K562, 48 h, read-out: Activity; in short: as §2
SW-620 = experiment: Growth inhibition of human SW620 cells assessed as cell growth at 10 uM after 48 hrs by sulforhodamine B assay; format: functional; settings: SW-620, 48 h, read-out: Activity; in short: as §1
HCC 2998 = experiment: Growth inhibition of human HCC2998 cells assessed as cell growth at 10 uM after 48 hrs by sulforhodamine B assay; format: functional; settings: HCC 2998, 48 h, read-out: Activity; in short: as §2
LOX IMVI = experiment: Growth inhibition of human LOXIMVI cells assessed as cell growth at 10 uM after 48 hrs by sulforhodamine B assay; format: functional; settings: read-out: Activity; in short: as §2
COLO 205 = experiment: Growth inhibition of human COLO205 cells assessed as cell growth at 10 uM after 48 hrs by sulforhodamine B assay; format: functional; settings: COLO 205, 48 h, read-out: Activity; in short: as §2
SF-268 = experiment: Growth inhibition of human SF268 cells assessed as cell growth at 10 uM after 48 hrs by sulforhodamine B assay; format: functional; settings: SF-268, 48 h, read-out: Activity; in short: as §2
MCF7 = experiment: Growth inhibition of human MCF7 cells assessed as cell growth at 10 uM after 48 hrs by sulforhodamine B assay; format: functional; settings: MCF7, 48 h, read-out: Activity; in short: as §2
SK-MEL-2 = experiment: Growth inhibition of human SK-MEL-2 cells assessed as cell growth at 10 uM after 48 hrs by sulforhodamine B assay; format: functional; settings: SK-MEL-2, 48 h, read-out: Activity; in short: as §2
PC-3 = experiment: Growth inhibition of human PC3 cells assessed as cell growth at 10 uM after 48 hrs by sulforhodamine B assay; format: functional; settings: PC-3, 48 h, read-out: Activity; in short: as §2
U-251 = experiment: Growth inhibition of human U251 cells assessed as cell growth at 10 uM after 48 hrs by sulforhodamine B assay; format: functional; settings: U-251, 48 h, read-out: Activity; in short: as §1
SN12C = experiment: Growth inhibition of human SN12C cells assessed as cell growth at 10 uM after 48 hrs by sulforhodamine B assay; format: functional; settings: read-out: Activity; in short: as §1
TK-10 = experiment: Growth inhibition of human TK10 cells assessed as cell growth at 10 uM after 48 hrs by sulforhodamine B assay; format: functional; settings: TK-10, 48 h, read-out: Activity; in short: as §1
SF-295 = experiment: Growth inhibition of human SF295 cells assessed as cell growth at 10 uM after 48 hrs by sulforhodamine B assay; format: functional; settings: SF-295, 48 h, read-out: Activity; in short: as §2
NCI-H226 = experiment: Growth inhibition of human NCI-H226 cells assessed as cell growth at 10 uM after 48 hrs by sulforhodamine B assay; format: functional; settings: NCI-H226, 48 h, read-out: Activity; in short: as §2
786-0 = experiment: Growth inhibition of human 786-0 cells assessed as cell growth at 10 uM after 48 hrs by sulforhodamine B assay; format: functional; settings: 786-0, 48 h, read-out: Activity; in short: as §2
NCI-H322M = experiment: Growth inhibition of human NCI-H322M cells assessed as cell growth at 10 uM after 48 hrs by sulforhodamine B assay; format: functional; settings: read-out: Activity; in short: as §2
UACC-62 = experiment: Growth inhibition of human UACC62 cells assessed as cell growth at 10 uM after 48 hrs by sulforhodamine B assay; format: functional; settings: UACC-62, 48 h, read-out: Activity; in short: as §1
SK-MEL-28 = experiment: Growth inhibition of human SK-MEL-28 cells assessed as cell growth at 10 uM after 48 hrs by sulforhodamine B assay; format: functional; settings: SK-MEL-28, 48 h, read-out: Activity; in short: as §2
OVCAR-8 = experiment: Growth inhibition of human OVCAR8 cells assessed as cell growth at 10 uM after 48 hrs by sulforhodamine B assay; format: functional; settings: OVCAR-8, 48 h, read-out: Activity; in short: as §2
SF-539 = experiment: Growth inhibition of human SF539 cells assessed as cell growth at 10 uM after 48 hrs by sulforhodamine B assay; format: functional; settings: SF-539, 48 h, read-out: Activity; in short: as §2
KM12 = experiment: Growth inhibition of human KM12 cells assessed as cell growth at 10 uM after 48 hrs by sulforhodamine B assay; format: functional; settings: KM12, 48 h, read-out: Activity; in short: as §2
HL-60 = experiment: Cytotoxicity in human HL60 cells assessed as reduction in cell viability incubated for 48 hrs by MTT assay; format: functional, cell-based; settings: HL-60, 48 h
In short: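 HepG2 and HL60 (ATCC) grown in DMEM with 10% FBS, 2 mM L-glutamine, penicillin/streptomycin, amphotericin B at 37 °C, 5% CO2. Samples dissolved in DMSO, diluted thousandfold in assay. Cells seeded in serum-free medium, treated with serial concentrations 48 h; MTT 4 h, formazan dissolved in acidified isopropanol, A570. Triplicates averaged; viability relative to untreated/vehicle control.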

M14 = experiment: Growth inhibition of human M14 cells assessed as cell growth at 10 uM after 48 hrs by sulforhodamine B assay; format: functional; settings: M14, 48 h, read-out: Activity; in short: as §2
NCI-H522 = experiment: Growth inhibition of human NCI-H522 cells assessed as cell growth at 10 uM after 48 hrs by sulforhodamine B assay; format: functional; settings: NCI-H522, 48 h, read-out: Activity; in short: as §2
SK-MEL-5 = experiment: Growth inhibition of human SK-MEL-5 cells assessed as cell growth at 10 uM after 48 hrs by sulforhodamine B assay; format: functional; settings: SK-MEL-5, 48 h, read-out: Activity; in short: as §2
OVCAR-4 = experiment: Growth inhibition of human OVCAR4 cells assessed as cell growth at 10 uM after 48 hrs by sulforhodamine B assay; format: functional; settings: OVCAR-4, 48 h, read-out: Activity; in short: as §2
CAKI-1 = experiment: Growth inhibition of human CAKI-1 cells assessed as cell growth at 10 uM after 48 hrs by sulforhodamine B assay; format: functional; settings: CAKI-1, 48 h, read-out: Activity; in short: as §2
UACC-257 = experiment: Growth inhibition of human UACC257 cells assessed as cell growth at 10 uM after 48 hrs by sulforhodamine B assay; format: functional; settings: UACC-257, 48 h, read-out: Activity; in short: as §1

SMILES	growth at 10 µM (T47D) [%]	growth at 10 µM (HOP-92) [%]	growth at 10 µM (SW-620) [%]	growth at 10 µM (LOX IMVI) [%]	growth at 10 µM (COLO 205) [%]	growth at 10 µM (SF-268) [%]	growth at 10 µM (MCF7) [%]	growth at 10 µM (SK-MEL-2) [%]	growth at 10 µM (PC-3) [%]	growth at 10 µM (U-251) [%]	growth at 10 µM (TK-10) [%]	growth at 10 µM (SF-295) [%]	growth at 10 µM (NCI-H226) [%]	growth at 10 µM (786-0) [%]	growth at 10 µM (NCI-H322M) [%]	growth at 10 µM (OVCAR-8) [%]	growth at 10 µM (SF-539) [%]	growth at 10 µM (KM12) [%]	IC50 (HL-60) [µM]	growth at 10 µM (M14) [%]	also measured
CCOc1ccc(-n2nc(C(=O)NCc3cccc(OC)c3)nc2-c2cc(OC)c(OC)c(OC)c2)cc1	69.8	95.6	108	88.9	91.8	91.5	84.1	90	78.4	94.2	87.8	90.3	89.4	90.2	81.6	94.3	88.9	96.4	98.8	92.9	growth at 10 µM (K562): 88.5%; growth at 10 µM (HCC 2998): 102%; growth at 10 µM (SN12C): 96.5%; growth at 10 µM (UACC-62): 82.9%; growth at 10 µM (SK-MEL-28): 109%; growth at 10 µM (NCI-H522): 58.7%; growth at 10 µM (SK-MEL-5): 92.2%; growth at 10 µM (OVCAR-4): 98.9%
CCOc1ccc(-n2nc(C(=O)Nc3ccc(OC)c(O)c3)nc2-c2cc(OC)c(OC)c(OC)c2)cc1	88.8	68.1	104	90.6	109	94.1	90.9	96	72	93.2	107	108	96.5	94.5	84.7	78.7	96.2	92.8	> 100	103	growth at 10 µM (CAKI-1): 86.1%; growth at 10 µM (UACC-257): 90.8%; growth at 10 µM (NCI-H522): 70.3%; growth at 10 µM (OVCAR-4): 99.8%
CCOc1ccc(-n2nc(C(=O)Nc3cc(F)cc(F)c3)nc2-c2cc(OC)c(OC)c(OC)c2)cc1	55.9	67.8	99.3	86.6	89.9	88.9	79	92.9	69.9	82	96.9	84.6	77.2	82.1	85.3	84.6	82.4	85.9	> 100	98	growth at 10 µM (CAKI-1): 68.8%; growth at 10 µM (UACC-257): 90.4%; growth at 10 µM (NCI-H522): 61.6%; growth at 10 µM (OVCAR-4): 84.8%
CCOc1ccc(-n2nc(C(=O)Nc3cc(OC)c(OC)c(OC)c3)nc2-c2cc(OC)c(OC)c(OC)c2)cc1	51.4	69.9	95.5	89	80.3	92.1	83.2	85.6	70.2	85.1	104	95.9	78.1	77.1	89.2	74	87.8	81.8	> 100	91.5	growth at 10 µM (CAKI-1): 77.4%; growth at 10 µM (UACC-257): 93.1%; growth at 10 µM (NCI-H522): 65.9%; growth at 10 µM (OVCAR-4): 68.1%
CCOc1ccc(-n2nc(C(=O)Nc3ccc(F)c(F)c3)nc2-c2cc(OC)c(OC)c(OC)c2)cc1	41.7	67	89.9	66.4	63.7	84.9	78.8	78.4	47.1	70.3	87.4	60.5	69.1	85	73	42.2	96.6	56.7	17.1	70.2	growth at 10 µM (CAKI-1): 68.5%; growth at 10 µM (UACC-257): 89.4%; growth at 10 µM (NCI-H522): 61.1%; growth at 10 µM (OVCAR-4): 66.1%
